In article PMC2951064 (Journal of Medicinal Chemistry, 2010):

How the values were obtained:
wtBcr-Abl-Ba/F3 = assay: Antiproliferative activity on wtBcr-Abl-Ba/F3; format: cell-based, murine; conditions: for cellular Bcr-Abl inhibitory activity (in words): wild-type Bcr-Abl
T315I Bcr-Abl [1] = assay: Antiproliferative activity on T315I Bcr-Abl mutant Ba/F3 cells; format: cell-based, murine; conditions: for EC50: Mus musculus, BaF3, read-out: cellular EC50 T315I
How it was run: (§1)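 IL-3-dependent murine Ba/F3 cells were transfected with a pEYK vector carrying p210 Bcr-Abl with the point mutation. Cells were grown in RPMI 1640 with 10% FBS, 1% L-glutamine and 25 μg/mL zeocin at 37 °C under 5% CO2. Test compound was applied for 48 h, and proliferation was read by CellTiter-Glo luminescence.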

E255V Bcr-Abl = conditions: background statement, ref not given; cited from earlier work
Y253H Bcr-Abl = conditions: background statement, ref not given; cited from earlier work
[2] = test system: 40 other tyrosine kinases; conditions: cited from earlier work
[3] = test system: panel of 80 diverse kinases; conditions: cited from earlier work
T315I Bcr-Abl [4] = conditions: cited from earlier work
parental Ba/F3 = assay: Cytotoxicity on parental Ba/F3 cells; format: cell-based, murine; conditions: Mus musculus, BaF3, read-out: cellular EC50 Wt-Ba/F3
How it was run: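 Untransfected IL-3-dependent Ba/F3 cells were grown in RPMI 1640 with 10% FBS, 1% L-glutamine and 10% WEHI-conditioned medium as the IL-3 source, at 37 °C under 5% CO2. Cells were exposed to test compound for 48 h, and viability was measured by CellTiter-Glo luminescence.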

E505K Bcr-Abl = assay: Antiproliferative activity on E505K Bcr-Abl mutant Ba/F3 cells; format: cell-based, murine; conditions: Mus musculus, BaF3, read-out: cellular EC50 E505K
How it was run: as §1

Row | SMILES | cellular Bcr-Abl inhibitory activity (in words) (wtBcr-Abl-Ba/F3) | further results
1 | NC(=O)c1ccccc1-c1cc(Nc2ccc(OC(F)(F)F)cc2)ncn1 [5b] | inactive | 
2 | FC(F)(F)Oc1ccc(Oc2cc(NCCN3CCOCC3)ncn2)cc1 [8d] | complete loss of cellular activity | 
3 | NC(=O)c1cccc(-c2cc(Nc3ccc(OC(F)(F)F)cc3)ncn2)c1 [compound 1] | active | activity on T315I gatekeeper mutant (in words) (T315I Bcr-Abl [1]): inactive; activity on E255V mutant (in words) (E255V Bcr-Abl): active; activity on Y253H mutant (in words) (Y253H Bcr-Abl): active; inhibition of 40 other tyrosine kinases in cellular assays (in words) [2]: did not inhibit; inhibition of biochemical activity of a panel of 80 diverse kinases (in words) [3]: did not inhibit
4 | FC(F)(F)c1ccc(Nc2cc(-c3ccncc3)ncn2)cc1 [9j] | retained some activity | 
5 | O=C(NCCO)c1cccc(-c2cc(Nc3ccc(OC(F)(F)F)cc3)ncn2)c1 [compound 2, N-(2-Hydroxyethyl)-3-(6-(4-(trifluoromethoxy)phenylamino)pyrimidin-4-yl)benzamide] |  | synergy with nilotinib on proliferation of T315I Bcr-Abl (in words) (T315I Bcr-Abl [4]): capable of synergizing
6 | FC(F)(F)Oc1ccc(-c2cc(NCCN3CCOCC3)ncn2)cc1 [8e] | complete loss of cellular activity | 
7 | Cc1cn(-c2cc(NC(=O)c3ccc(C)c(Nc4nccc(-c5cccnc5)n4)c3)cc(C(F)(F)F)c2)cn1 [nilotinib, reference compound] |  | EC50 (wtBcr-Abl-Ba/F3; Mus musculus, read-out: wt Bcr-Abl-Ba/F3 EC50): 0.04 µM
8 | CN(c1ccc(OC(F)(F)F)cc1)c1cc(NCCN2CCOCC2)ncn1 [8a] | complete loss of cellular activity | 
9 | FC(F)(F)Oc1ccc(CNc2cc(NCCN3CCOCC3)ncn2)cc1 [8g] | completely inactive | 
10 | Fc1ccc(Nc2cc(-c3ccncc3)ncn2)cc1 [9h] | complete loss in activity | 
11 | CN1CCN(C(=O)c2cc3c(Nc4ccc(OC(F)(F)F)cc4)ncnc3s2)CC1 [14d] |  | EC50 (parental Ba/F3): > 10 µM; fold more potent than 14c (wtBcr-Abl-Ba/F3; cellular Bcr-Abl EC50, versus compound lacking N-methylation (14c)): approximately 10 fold; EC50 (T315I Bcr-Abl [1]): > 10 µM; EC50 (E505K Bcr-Abl): > 10 µM
12 | CN(c1ccc(OC(F)(F)F)cc1)c1cc(-c2ccncc2)ncn1 [9g] | complete loss of cellular activity | 
13 | FC(F)(F)Oc1ccc(Nc2ncnc(NCCN3CCOCC3)n2)cc1 [9l, N2-(2-morpholinoethyl)-N4-(4-(trifluoromethoxy)phenyl)-1,3,5-triazine-2,4-diamine] | inactive | 
14 | FC(F)(F)Oc1ccc(Nc2ccc(NCCN3CCOCC3)nn2)cc1 [9f] | inactive | 
15 | FC(F)(F)Oc1ccc(Nc2ccnc(NCCN3CCOCC3)n2)cc1 [9d] | inactive | 
16 | FC(F)(F)Oc1ccc(Nc2cncc(NCCN3CCOCC3)n2)cc1 [9e] | inactive | 
17 | COc1ccc(Nc2cc(NCCN3CCOCC3)ncn2)cc1 [8b] | complete loss of activity | 
18 | CS(=O)(=O)Nc1ccc(-c2cc(Nc3ccc(OC(F)(F)F)cc3)ncn2)cc1 [5h] |  | EC50 (parental Ba/F3): > 10 µM; EC50 (T315I Bcr-Abl [1]): > 10 µM; EC50 (E505K Bcr-Abl): > 10 µM
